Results gathered from unrelated publications.
Compare with care: the assays were run in different laboratories.
Target: Cyclin-dependent kinase 13 (CDK13, Homo sapiens, UniProt Q14004)

FC(F)(F)Oc1cccc(-c2cnc3ccc(-c4ccncc4)nn23)c1
remaining binding (cell-free assay; competition with immobilised ligand; 5 µM): 99%

CC(=O)c1c(NS(C)(=O)=O)c2cc(-c3ccc(Cl)cc3)c(-c3ccc(Cl)cc3Cl)nc2n(C)c1=O
remaining binding (cell-free assay; competition with immobilised ligand; 1 µM): 96%

Cc1cnc(Nc2ccc(C(=O)N3CCC(N4CCCC4)CC3)cc2)nc1-c1cc2ccccc2s1
remaining binding (binding; competition with immobilised ligand; 1 µM): 50%

O=C(NCC1CCOCC1)c1n[nH]cc1NC(=O)c1c(F)cccc1F
remaining binding (binding; competition with immobilised ligand; 1 µM): 66%

Cc1c(C(=O)O)cc(-c2ccc(C3CCNCC3)cc2)c2ccc(-c3ccc(C(F)(F)F)cc3)cc12
remaining binding (binding; competition with immobilised ligand; 1 µM): 100%

COc1cnc(Nc2cccc(S(N)(=O)=O)c2)nc1N1CCN(c2ccccc2)C(=O)C1
remaining binding (binding; competition with immobilised ligand; 1 µM): 94%

c1cncc(-c2cccc(Nc3nccc(NC4CCCCC4)n3)c2)c1
remaining binding (binding; competition with immobilised ligand; 10 µM): 100%

c1cnn2ncc(-c3ccnc(N4CCC45COC5)n3)c2c1
remaining binding (binding; 1 µM): 87%

O=C(c1ccc(Nc2nccc(-c3cc4ccccc4s3)n2)cc1)N1CCC(N2CCCC2)CC1
remaining binding (binding; competition with immobilised ligand; 1 µM): 92%

COc1cnc(Nc2cccc(S(N)(=O)=O)c2)nc1N1CCN(c2ccccc2)CC1
remaining binding (binding; competition with immobilised ligand; 1 µM): 21%

N[C@@H]1CCN(c2nccc(-c3cnn4ncccc34)n2)C1
remaining binding (binding; 1 µM): 54%

O=C(c1ccc(Nc2ncc(Cl)c(-c3ccc(Cl)s3)n2)cc1)N1CCC(N2CCCC2)CC1
remaining binding (binding; competition with immobilised ligand; 1 µM): 18%

CCCCN(CCCC)C(=O)CN1C[C@H](c2cc(OC)c3c(c2)OCO3)[C@@H](C(=O)O)[C@@H]1CC(C)(C)CCC
remaining binding (cell-free assay; competition with immobilised ligand; 1 µM): 52.5%

CN(c1nccc(-c2cnn3ncccc23)n1)C1CC1
remaining binding (binding; 1 µM): 100%

N#CC1(c2ccccn2)CCN(Cc2cc(C(=O)N3CCCC3)c(=O)n3ccccc23)CC1
remaining binding (cell-free assay; competition with immobilised ligand; 1 µM): 100%

COc1ccnn2ncc(-c3ccnc(N(C)C)n3)c12
remaining binding (binding; 1 µM): 69%

Cc1c[nH]c2nccc(Oc3c(F)cc(Nc4cc(Cl)nc(N)n4)cc3F)c12
remaining binding (cell-free assay; competition with immobilised ligand; 0.1 µM): 73%

C[C@H]1CCN(c2nccc(-c3cnn4ncccc34)n2)C1
remaining binding (binding; 1 µM): 84%
